Screens (PubChem BioAssay)
Most compounds without a hit are left out; they make up all but 4.8% or so of the library.
ALR H2O2 inh = inhibitors of human ALR sulfhydryl oxidase, primary screen, biochemical, H2O2 detection, HRP-luminol luminescence, single point. FAD-linked sulfhydryl oxidase ALR (Homo sapiens), P55789. purified ALR, DTT oxidation. inhibition, % (concentration not given with the values). 3.8% of 290,000 active. AID 485317, 2010;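 active means mean replicate inhibition above about 79%, with every replicate also reaching it, limit read from the data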
Target sequence (P55789 whole entry, looked up): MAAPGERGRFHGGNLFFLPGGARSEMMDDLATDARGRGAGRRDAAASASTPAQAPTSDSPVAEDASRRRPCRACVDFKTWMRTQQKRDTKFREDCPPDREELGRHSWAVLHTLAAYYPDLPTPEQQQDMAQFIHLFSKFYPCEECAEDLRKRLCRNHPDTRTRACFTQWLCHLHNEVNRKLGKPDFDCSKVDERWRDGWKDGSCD
Calb FLC = C. albicans growth inhibition with fluconazole, primary screen, CaCi-2 strain, Alamar Blue fluorescence; C. albicans CaCi-2 (fluconazole-resistant clinical isolate) + fluconazole, 48 h; growth inhibition, % (test concentration not listed); 0.57% of 300,000 active; AID 1979, 2009;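 active means growth inhibition above about 58% in most replicates, limit read from the data, passing the limit was not always enough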;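 further: all wells also contain fluconazole at 8 µg/ml as a sub-toxic cotreatment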
NALP1 inh = NALP1 inflammasome inhibitors in reconstituted yeast, colorimetric, S. cerevisiae, triplicate retest; inhibition, % at 10 µM; S. cerevisiae NALP1/ASC/caspase-1 growth, X-gal OD620, 72 h; 0.61% of 280,000 active; in the data active means inhibition mostly above about 24%, no sharp cut-off; inactive means mostly below about 32%
UCH37 inh = inhibitors of human UCH37 deubiquitinase, primary screen, biochemical, Ub-AMC cleavage, fluorescence; purified proteasome/UCH37; inhibition, % (test concentration not listed); 0.33% of 330,000 active; Ubiquitin carboxyl-terminal hydrolase isozyme L5 (Homo sapiens), Q9Y5K5; AID 588478, 2011;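 active means mean inhibition over replicate wells above about 20%, limit read from the data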
Target sequence (Q9Y5K5 whole entry, looked up): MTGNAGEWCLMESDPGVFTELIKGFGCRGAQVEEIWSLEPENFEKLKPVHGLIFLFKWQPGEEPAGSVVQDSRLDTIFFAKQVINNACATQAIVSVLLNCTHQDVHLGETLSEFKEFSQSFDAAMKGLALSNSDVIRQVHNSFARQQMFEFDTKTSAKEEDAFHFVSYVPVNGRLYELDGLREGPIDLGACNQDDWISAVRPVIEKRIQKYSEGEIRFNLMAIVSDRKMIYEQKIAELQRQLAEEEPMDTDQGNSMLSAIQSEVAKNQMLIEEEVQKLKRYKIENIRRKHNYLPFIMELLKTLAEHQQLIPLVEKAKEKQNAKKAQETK
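Test system – human UCH37 enzyme supplied as purified proteasome complex · Incubation – 30 min preincubation with enzyme, 25 min cleavage at room temperature · Detection – AMC fluorescence from Ub-AMC cleavage, excitation 355 nm, emission 460 nm · Benchmarks – no-proteasome wells (full inhibition) and compound-free wells (no inhibition)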
ATG4B inhibitor = ATG4B protease inhibitors, primary screen, biochemical, fluorescence, uHTS; Cysteine protease ATG4B (Homo sapiens), Q9Y4P1; ATG4B cleavage of LC3-PLA2, NBD-HPC fluorescence, 1 h; inhibition, % at 8.33 µM; 0.51% of 340,000 active; in the data active means inhibition above about 40%
NALP3 yeast inh = NALP3 inflammasome inhibitors in reconstituted yeast, primary screen, luminescence, uHTS | Yeast reconstituted NLRP3/ASC/caspase-1, beta-gal luminescence, 24 h | inhibition, % at 10 µM | 0.39% of 330,000 active | AID 2825, 2010;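 active means inhibition of 50% or more; inactive means inhibition below 50%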
A number is an active result.

`Cc1ccc(NC(=S)NCC2CCCO2)cc1C` (configuration not stated) gave ALR H2O2 inh inactive, Calb FLC inactive, NALP1 inh inactive, UCH37 inh inactive, ATG4B inhibitor inactive and NALP3 yeast inh inactive.
`CCc1nnc(NC(=O)CSc2nnc(CNc3ccc(F)cc3)n2C2CCCCC2)s1` gave ALR H2O2 inh inactive, Calb FLC inactive, NALP1 inh 32, UCH37 inh inactive, ATG4B inhibitor inactive and NALP3 yeast inh inactive.
For COc1ccc(OC)c(/C=N/c2oc(-c3ccco3)c(-c3ccco3)c2C#N)c1 the results were ALR H2O2 inh 98.1, Calb FLC inactive, NALP1 inh inactive, ATG4B inhibitor inactive and NALP3 yeast inh inactive.
For O=C(NN=Cc1ccccn1)c1ccco1 the results were UCH37 inh inactive.
For CCN(CC)c1ccc(NC(=O)COC(=O)CSc2ccc(Br)cc2C)cc1 the results were ALR H2O2 inh 98.9, Calb FLC inactive, NALP1 inh inactive, UCH37 inh inactive, ATG4B inhibitor inactive and NALP3 yeast inh inactive.
Screening COc1nc(-c2ccccc2Cl)ccc1C#N returned ALR H2O2 inh 98.3, Calb FLC inactive, NALP1 inh inactive, UCH37 inh inactive, ATG4B inhibitor inactive and NALP3 yeast inh inactive.
For COc1cc(NN=Cc2ccccc2O)ncn1 the results were UCH37 inh inactive.
Screening Cc1nc2ccccc2n1N=Cc1ccc([N+](=O)[O-])s1 returned UCH37 inh inactive.
`Cc1cc(-c2nnc(SCC(=O)Nc3ccccc3C(F)(F)F)o2)c(C)n1-c1ccccc1` gave Calb FLC inactive, NALP1 inh 44, UCH37 inh inactive, ATG4B inhibitor inactive and NALP3 yeast inh inactive.
O=C(NCC(=O)N1CCN(c2ccccc2O)CC1)c1cccs1 was read as ALR H2O2 inh 99, Calb FLC inactive, UCH37 inh inactive, ATG4B inhibitor inactive and NALP3 yeast inh inactive.
Screening COc1ccc(C(=O)NNC(=S)NC(=O)c2ccco2)cc1 returned ALR H2O2 inh inactive, Calb FLC inconclusive, NALP1 inh inactive, UCH37 inh inactive, ATG4B inhibitor inactive and NALP3 yeast inh inactive.
Cc1[nH]c2ccccc2c1CCNC(=O)CCC(=O)c1ccccc1 was read as ALR H2O2 inh 95, Calb FLC inactive, NALP1 inh inactive, UCH37 inh inactive, ATG4B inhibitor inactive and NALP3 yeast inh inactive.
Screening COc1cccc(C2c3[nH]c4ccccc4c3C[C@H]3C(=O)N(C)CC(=O)N23)c1 (some centres not stated) returned ALR H2O2 inh 98.2, Calb FLC inactive, NALP1 inh inactive, UCH37 inh inactive, ATG4B inhibitor inactive and NALP3 yeast inh inactive.
For Cc1cccc(C(=O)NN=Cc2cc(Br)c(Br)o2)c1 the results were UCH37 inh inactive.
`Cc1ccc(N2C(=O)C(CC(=O)Nc3cccc(F)c3)N(C3CC3)C2=O)cc1` (configuration not stated) gave ALR H2O2 inh 78.5, Calb FLC inactive, NALP1 inh inactive, UCH37 inh inactive, ATG4B inhibitor inactive and NALP3 yeast inh inactive.
Screening CCOc1ccc(S(=O)(=O)N(CC(=O)NN=Cc2ccc(-c3ccc([N+](=O)[O-])cc3)o2)c2ccccc2)cc1 returned UCH37 inh inactive.
Screening CCCCCC(=O)Nc1ncc2c(n1)CC(c1cccs1)CC2=O (configuration not stated) returned ALR H2O2 inh inactive, Calb FLC inactive, NALP1 inh 38.2, UCH37 inh inactive, ATG4B inhibitor inactive and NALP3 yeast inh inactive.
`CCn1c(-c2nn(C)c(C)c2Cl)n[nH]c1=S` gave Calb FLC inactive, NALP1 inh inactive, UCH37 inh inactive, ATG4B inhibitor inactive and NALP3 yeast inh inactive.
For COc1ccc(C=NOC(=O)c2ccc(Cl)cc2)c(Cl)c1OC the results were UCH37 inh inactive.
Screening Cc1ccc(C(=O)OCC(=O)Nc2ccc(N3CCOCC3)cc2)cc1 returned UCH37 inh inactive, ATG4B inhibitor inactive and NALP3 yeast inh inactive.
COc1ccc(CNc2ccc(Cl)cc2)cc1Cn1ccnc1 was read as Calb FLC inactive, NALP1 inh inactive, UCH37 inh inactive, ATG4B inhibitor inactive and NALP3 yeast inh inactive.
For ONC(=Nc1ccc(Cl)cc1)c1ccc(Cl)cc1 the results were ALR H2O2 inh 78.1, Calb FLC inactive, NALP1 inh inactive, UCH37 inh inactive, ATG4B inhibitor inactive and NALP3 yeast inh inactive.
For O=C1c2cccc3cccc(c23)C(=O)C1(O)O the results were ALR H2O2 inh 99.1, Calb FLC inactive, UCH37 inh inactive, ATG4B inhibitor inactive and NALP3 yeast inh inactive.
`COc1cc(C=NNc2ccc([N+](=O)[O-])cc2S(=O)(=O)N2CCOCC2)cc(OC)c1OC` gave UCH37 inh inactive.
Screening O=C(N/N=C/c1cccc(O)c1)N/N=C/c1cccc(O)c1 returned ALR H2O2 inh 81.9, Calb FLC inactive, NALP1 inh inactive, ATG4B inhibitor inactive and NALP3 yeast inh inactive.
`O=C(CCc1nc2ccccc2[nH]c1=O)OCC(=O)c1cccc2ccccc12` gave NALP1 inh 36.1.
`O=C(NNC(=O)c1cc(-c2ccncc2)nc2ccccc12)c1ccccc1O` gave ALR H2O2 inh inactive, Calb FLC 86, UCH37 inh inactive, ATG4B inhibitor inactive and NALP3 yeast inh inactive.
`Cc1cc(C(=O)Nc2nc(-c3ccccn3)cs2)ccc1[N+](=O)[O-]` gave ALR H2O2 inh inactive, Calb FLC 110, NALP1 inh inactive, UCH37 inh inactive, ATG4B inhibitor inactive and NALP3 yeast inh inactive.
`CN=C1SC(CC(=O)Nc2ccc(F)cc2F)C(=O)N1N=C(C)c1cccc(OCC(=O)O)c1` (configuration not stated) gave UCH37 inh inactive.
`COc1ccc(C(CNC(=O)Cc2c(F)cccc2Cl)N2CCCCC2)cc1` (configuration not stated) gave ALR H2O2 inh inactive, Calb FLC inactive, NALP1 inh 23.0, UCH37 inh inactive, ATG4B inhibitor inactive and NALP3 yeast inh inactive.
For CCN1C(=O)CC(N2CCC(C(=O)OC)CC2)C1=O (configuration not stated) the results were ALR H2O2 inh inactive, Calb FLC inactive, NALP1 inh inactive, UCH37 inh inactive, ATG4B inhibitor inactive and NALP3 yeast inh inactive.
CC(NC(=S)NCc1ccc(F)cc1)C12CC3CC(CC(C3)C1)C2 (configuration not stated) was read as ALR H2O2 inh inactive, Calb FLC inactive, NALP1 inh inactive, UCH37 inh inactive, ATG4B inhibitor inactive and NALP3 yeast inh inactive.
COc1ccc(C(C)=NNc2nc3ccccc3nc2C)cc1 was read as UCH37 inh inactive.
O=C(O)c1ccc(NC(=S)NC(=O)c2cccc(COc3ccccc3)c2)cc1 was read as ALR H2O2 inh 96.9, Calb FLC inactive, NALP1 inh inactive, UCH37 inh inactive, ATG4B inhibitor inactive and NALP3 yeast inh inactive.
